From ChEMBL document CHEMBL1250445, “Fluorogenic probes for monitoring peptide binding to class II MHC proteins in living cells” (Nat Chem Biol, 2007) come the findings set out here.

Holding throughout (format): cell-based
Test [1] concerns the target HLA class II histocompatibility antigen, DRB1-15 beta chain (Homo sapiens) (UniProt P01911). The test is described as follows: Activation of HLA-DR1 positive B cells assessed as IL2 secretion. The procedure, abridged: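 HLA-DR1-positive B cells were pulsed with peptide and used as antigen-presenting cells for the HLA-DR1-restricted, HA-specific HA1.7 T cell hybridoma. Activation was read as IL-2 secretion in a thymidine incorporation bioassay, in c.p.m. Triplicate measurements, with SD shown.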

For test [2] the target is unchanged. The test is described as follows: Binding affinity to recombinant soluble HLA-DR1 expressed in […] assessed as fluorescence lifetime by fluorescence lifetime imaging microscopy.
For test [3] the target is unchanged. Description: Binding affinity to recombinant soluble HLA-DR1 expressed in […] assessed as relative fluorescence intensity by fluorescence spectral assay.
Test [4] concerns the target T1, HLA class II histocompatibility antigen, DRB1-15 beta chain (Homo sapiens, UniProt P01903+P01911, A100R/D57E/F55L/F60I/F76Y/I96L/L162R/M171V/P40L/Q125E/R42F/V115G/Y59C). The test is described as follows: Displacement of biotin-HA from recombinant soluble HLA-DR1 expressed in […] at acidic pH by ELISA. Background: An ELISA detects its analyte on a solid surface through an enzyme-linked reagent.

Test [5] has as its target HLA class II histocompatibility antigen, DRB1-15 beta chain (Homo sapiens) (UniProt P01911). Description: Binding affinity to recombinant soluble HLA-DR1 expressed in human T2 cells assessed as increase in fluorescence lifetime at 1 uM by fluorescence lifetime imaging microscopy.
Test [6] deals with T1, HLA class II histocompatibility antigen, DRB1-15 beta chain. The test is described as follows: Displacement of biotin-HA from recombinant soluble HLA-DR1 expressed in […] by ELISA.

Activity calls are given as the source filed them. The rule behind the calls is not given here. *1 amine or outer side, *2 acyl side, *3 side chain or, on linkers, in order; H or OH if unused. Where a SMILES comes first, the peptide text is derived from it. [ ]: non-standard residue; d: D form. The star is where a group is joined. X1 = CN(C)c1ccc2c(c1)C(=O)N(C[C@H](N[*:1])C(=O)[*:2])C2=O; X2 = CN(C)c1ccc2cc(C(=O)O)c(C(=O)*)cc2c1; X3 = CN(C)c1ccc(CC(=O)*)c(C(=O)O)c1; Dap = NC[C@H](N)C(=O)O Some results are limits rather than exact numbers.

In the case of `CC(C)C[C@H](NC(=O)[C@H](CCCCN)NC(=O)[C@H](CC(C)C)NC(=O)[C@@H](NC(=O)[C@H](CC(N)=O)NC(=O)[C@H](CCC(N)=O)NC(=O)[C@H](CCCCN)NC(=O)[C@@H](NC(=O)[C@H](Cc1ccc(O)cc1)NC(=O)[C@H](CCCCN)NC(=O)[C@@H]1CCCN1C(=O)[C@@H](N)CN1C(=O)c2ccc(N(C)C)cc2C1=O)C(C)C)[C@@H](C)O)C(=O)N[C@@H](C)C(=O)N[C@H](C(=O)O)[C@@H](C)O`, the outcome in test [1] was Active. Moreover, in test [2], the Time is 0.6 nanoseconds. For the same compound, the Activity in test [3] was 578 cps/nM.
As a reminder, the IC50 is the concentration that inhibits the measured activity by half. Take `CSCC[C@H](NC(=O)[C@H](CO)NC(=O)[C@H](CCCNC(=N)N)NC(=O)[C@H](CNC(=O)c1cc2cc(N(C)C)ccc2cc1C(=O)O)NC(C)=O)C(=O)N[C@@H](C)C(=O)N[C@@H](C)C(=O)N[C@@H](C)C(=O)N[C@@H](C)C(=O)N[C@@H](CC(C)C)C(=O)O` (Ac-[Dap](X2)RSMAAAAL-OH): the IC50 in test [4] was found to be 0.027 µM.
Take `CSCC[C@H](NC(=O)[C@H](CO)NC(=O)[C@H](CCCNC(=N)N)NC(=O)[C@@H](N)CN1C(=O)c2ccc(N(C)C)cc2C1=O)C(=O)N[C@@H](C)C(=O)N[C@@H](C)C(=O)N[C@@H](C)C(=O)N[C@@H](C)C(=O)N[C@@H](CC(C)C)C(=O)O` (H-[X1]RSMAAAAL-OH): in test [5], the result was Active. In addition, the IC50 in test [6] and in test [4] was 0.004 µM throughout. Moreover, the Time in test [2] turned out to be 0.82 nanoseconds. Moreover, the Activity in test [3] was determined as 599 cps/nM.
Take `C[C@@H](O)[C@H](NC(=O)[C@H](CCC(=O)O)NC(=O)[C@@H](N)CN1C(=O)c2ccc(N(C)C)cc2C1=O)C(=O)N[C@@H](CC(=O)O)C(=O)N[C@@H](CCCCN)C(=O)N[C@@H](CC(=O)O)C(=O)N[C@@H](CCCCN)C(=O)N[C@@H](CO)C(=O)N[C@@H](CCCN=C(N)N)C(=O)O` (H-[X1]ETDKDKSR-OH): the half-inhibitory concentration (IC50) in test [6] was greater than 10 µM.
Take `CSCC[C@H](NC(=O)[C@H](CO)NC(=O)[C@H](CCCN=C(N)N)NC(=O)[C@H](CNC(=O)Cc1ccc(N(C)C)cc1C(=O)O)NC(C)=O)C(=O)N[C@@H](C)C(=O)N[C@@H](C)C(=O)N[C@@H](C)C(=O)N[C@@H](C)C(=O)N[C@@H](CC(C)C)C(=O)O` (Ac-[Dap](X3)RSMAAAAL-OH): in test [4], the IC50 came to 0.028 µM.
For the compound `CN(C)c1ccc2c(c1)C(=O)N(C[C@H](NC(=O)OCC1c3ccccc3-c3ccccc31)C(=O)O)C2=O`, in test [6], the IC50 was greater than 1 µM.
